{"source": "ChEMBL document CHEMBL4477254", "about": "“Synthesis and biological evaluation of some novel triazole hybrids of curcumin mimics and their selective anticancer activity against breast and prostate cancer cell lines” (Bioorg Med Chem Lett, 2016)", "key": {"MCF7 [1]": {"test_system": "MCF7", "experiment": "Cell cycle arrest in human MCF7 cells assessed as accumulation at G0/G1 phase at 6 uM after 24 hrs by propidium iodide staining based flow cytometry (reference value: 45.67%)", "type": "functional", "outline": "(§1)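 Cells treated 24 h with test compound, MCF-7 at various concentrations and PC-3 at various concentrations; cells harvested, stained with propidium iodide and acquired by flow cytometry for cell cycle phase distribution.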"}, "MCF7 [2]": {"test_system": "MCF7", "experiment": "Induction of apoptosis in human MCF7 cells assessed as early apoptotic cells at 9 uM after 24 hrs by annexin V-FITC/propidium iodide staining based flow cytometry (reference value: 7.36%)", "type": "functional", "outline": "(§2)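 Apoptosis by Annexin V-FITC/PI dual staining: MCF-7 cells treated 24 h at 3, 6 and 9 µM, then harvested, stained and acquired by flow cytometry; early apoptotic = AnnexinV+/PI−, live = AnnexinV−/PI−, necrotic = AnnexinV−/PI+.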"}, "MCF7 [3]": {"test_system": "MCF7", "experiment": "Induction of morphological changes in human MCF7 cells at 1 to 6 uM after 24 hrs by phase contrast microscopy", "type": "functional, cell-based", "outline": "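Cells were exposed to a range of concentrations for 24 h. Cell number and morphology, including detachment from the surface, were assessed by phase-contrast microscopy at 10X magnification.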"}, "[4]": {"experiment": "Elimination rate constant in liver microsomes (unknown origin) at 5 ug/ml measured up to 60 mins by UPLC analysis", "type": "ADME, Microsome"}, "MCF7 [5]": {"test_system": "MCF7", "experiment": "Induction of apoptosis in human MCF7 cells assessed as necrotic cells at 9 uM after 24 hrs by annexin V-FITC/propidium iodide staining based flow cytometry (reference value: 4.76%)", "type": "functional", "outline": "as §2"}, "MCF7 [6]": {"test_system": "MCF7", "experiment": "Cell cycle arrest in human MCF7 cells assessed as accumulation at G2/M phase at 9 uM after 24 hrs by propidium iodide staining based flow cytometry (reference value: 20.30%)", "type": "functional", "outline": "as §1"}, "MCF7 [7]": {"test_system": "MCF7", "experiment": "Induction of apoptosis in human MCF7 cells assessed as viable cells at 3 uM after 24 hrs by annexin V-FITC/propidium iodide staining based flow cytometry (reference value: 82.63%)", "type": "functional", "conditions": "MCF7, 24 h, read-out: Activity", "outline": "as §2"}, "[8]": {"experiment": "Drug metabolism in liver microsomes (unknown origin) assessed as compound remaining at 5 ug/ml after 5 mins in presence of NADPH by UPLC analysis", "type": "ADME, Microsome", "conditions": "read-out: Drug metabolism", "outline": "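Microsomal metabolic stability; percentage of compound remaining intact measured after 5 min incubation in presence of microsomes.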"}, "MCF7 [9]": {"test_system": "MCF7", "experiment": "Induction of apoptosis in human MCF7 cells assessed as late apoptotic cells at 3 uM after 24 hrs by annexin V-FITC/propidium iodide staining based flow cytometry (reference value: 5.25%)", "type": "functional", "outline": "as §2"}, "MCF7 [10]": {"test_system": "MCF7", "experiment": "Induction of mitochondrial membrane depolarization in human MCF7 cells at 9 uM after 24 hrs by JC-1 staining based flow cytometry (reference value: 11%)", "type": "functional"}, "MCF7 [11]": {"test_system": "MCF7", "experiment": "Induction of apoptosis in human MCF7 cells assessed as viable cells at 9 uM after 24 hrs by annexin V-FITC/propidium iodide staining based flow cytometry (reference value: 82.63%)", "type": "functional", "conditions": "MCF7, 24 h, read-out: Activity", "outline": "(§3)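 MCF-7 cells exposed to 3, 6 or 9 μM and PC-3 cells to 4.8 or 8.8 μM for 24 h, then harvested and dual-stained with Annexin V-FITC/PI and read by flow cytometry. Gates: live AnnexinV⁻/PI⁻, early apoptotic AnnexinV⁺/PI⁻, necrotic AnnexinV⁻/PI⁺.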"}, "MCF7 [12]": {"test_system": "MCF7", "experiment": "Cell cycle arrest in human MCF7 cells assessed as decrease in cells at G0/G1 phase after 24 hrs by propidium iodide staining based flow cytometry", "type": "functional", "outline": "as §1"}, "MCF7 [13]": {"test_system": "MCF7", "experiment": "Induction of apoptosis in human MCF7 cells assessed as early apoptotic cells at 6 uM after 24 hrs by annexin V-FITC/propidium iodide staining based flow cytometry (reference value: 7.36%)", "type": "functional", "outline": "as §2"}, "MCF7 [14]": {"test_system": "MCF7", "experiment": "Induction of apoptosis in human MCF7 cells assessed as late apoptotic cells at 6 uM after 24 hrs by annexin V-FITC/propidium iodide staining based flow cytometry (reference value: 5.25%)", "type": "functional", "outline": "as §2"}, "PC-3 [15]": {"test_system": "PC-3", "experiment": "Induction of apoptosis in human PC3 cells assessed as viable cells at 8.8 uM after 24 hrs by annexin V-FITC/propidium iodide staining based flow cytometry (reference value: 92.24%)", "type": "functional", "conditions": "PC-3, 24 h, read-out: Activity", "outline": "as §3"}, "PC-3 [16]": {"test_system": "PC-3", "experiment": "Decrease in Bcl-2 expression in human PC3 cells at 4.8 to 8.8 uM after 24 hrs by Western blot analysis", "type": "functional, cell-based", "outline": "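MCF-7 or PC-3 cells treated with compound for 24 h, harvested; PCNA, Bax and Bcl-2 protein expression checked by Western blotting.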"}, "PC-3 [17]": {"test_system": "PC-3", "experiment": "Cell cycle arrest in human PC3 cells assessed as accumulation at G2/M phase at 8.8 uM after 24 hrs by propidium iodide staining based flow cytometry (reference value: 2.25%)", "type": "functional", "outline": "as §1"}, "PC-3 [18]": {"test_system": "PC-3", "experiment": "Induction of apoptosis in human PC3 cells assessed as early apoptotic cells at 8.8 uM after 24 hrs by annexin V-FITC/propidium iodide staining based flow cytometry (reference value: 4.44%)", "type": "functional", "outline": "as §3"}, "PC-3 [19]": {"test_system": "PC-3", "experiment": "Induction of apoptosis in human PC3 cells assessed as late apoptotic cells at 4.8 uM after 24 hrs by annexin V-FITC/propidium iodide staining based flow cytometry (reference value: 0.80%)", "type": "functional", "outline": "as §3"}, "[20]": {"molecular_target": "Serine/threonine-protein kinase AKT (Homo sapiens) (UniProt P31751+Q9Y243+P31749)", "sequence (P31749 whole entry, looked up)": "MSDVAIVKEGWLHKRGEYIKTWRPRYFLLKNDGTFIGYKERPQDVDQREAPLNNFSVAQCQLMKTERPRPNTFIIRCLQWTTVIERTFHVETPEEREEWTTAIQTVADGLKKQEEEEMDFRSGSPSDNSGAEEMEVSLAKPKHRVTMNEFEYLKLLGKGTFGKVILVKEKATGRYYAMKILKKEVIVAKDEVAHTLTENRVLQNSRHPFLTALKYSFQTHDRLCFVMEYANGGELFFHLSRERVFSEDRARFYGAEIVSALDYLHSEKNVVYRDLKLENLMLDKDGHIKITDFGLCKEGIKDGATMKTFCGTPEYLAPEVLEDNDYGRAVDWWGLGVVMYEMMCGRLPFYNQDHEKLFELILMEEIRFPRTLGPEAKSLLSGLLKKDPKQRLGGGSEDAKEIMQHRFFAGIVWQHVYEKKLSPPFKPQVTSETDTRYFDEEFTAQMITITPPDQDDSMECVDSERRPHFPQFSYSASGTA", "sequence (P31751 whole entry, looked up)": "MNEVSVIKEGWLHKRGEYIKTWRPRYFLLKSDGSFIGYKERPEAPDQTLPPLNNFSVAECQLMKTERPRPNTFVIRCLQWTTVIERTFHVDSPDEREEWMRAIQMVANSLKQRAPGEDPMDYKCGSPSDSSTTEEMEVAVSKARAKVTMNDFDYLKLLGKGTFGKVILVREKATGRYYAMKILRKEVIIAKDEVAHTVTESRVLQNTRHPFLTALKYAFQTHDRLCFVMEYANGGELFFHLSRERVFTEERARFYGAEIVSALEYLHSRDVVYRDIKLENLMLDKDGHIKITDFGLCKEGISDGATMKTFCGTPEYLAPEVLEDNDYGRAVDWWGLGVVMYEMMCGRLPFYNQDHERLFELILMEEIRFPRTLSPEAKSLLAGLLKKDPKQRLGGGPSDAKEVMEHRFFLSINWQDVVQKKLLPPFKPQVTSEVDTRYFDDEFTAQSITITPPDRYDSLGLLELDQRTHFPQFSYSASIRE", "sequence (Q9Y243 whole entry, looked up)": "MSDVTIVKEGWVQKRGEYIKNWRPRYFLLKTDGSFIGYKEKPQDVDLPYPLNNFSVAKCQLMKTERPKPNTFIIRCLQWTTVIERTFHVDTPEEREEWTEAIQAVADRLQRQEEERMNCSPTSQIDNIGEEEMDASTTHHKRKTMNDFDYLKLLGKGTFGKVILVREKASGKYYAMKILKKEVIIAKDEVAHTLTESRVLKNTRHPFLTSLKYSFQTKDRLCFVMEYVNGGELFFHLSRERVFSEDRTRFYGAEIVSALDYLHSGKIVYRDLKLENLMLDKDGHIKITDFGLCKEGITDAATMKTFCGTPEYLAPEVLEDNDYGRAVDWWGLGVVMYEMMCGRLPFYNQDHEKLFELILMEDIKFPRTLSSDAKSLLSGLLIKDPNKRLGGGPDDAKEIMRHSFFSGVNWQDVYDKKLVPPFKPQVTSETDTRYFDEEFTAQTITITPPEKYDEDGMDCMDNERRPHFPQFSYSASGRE", "experiment": "Inhibition of Akt phosphorylation at […] in human PC3 cells at 8.8 uM after 24 hrs by Western blot analysis", "type": "cell-based", "outline": "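Protein expression was analysed by Western blotting of cells harvested after 24 h compound treatment.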"}, "[21]": {"experiment": "Half life in liver microsomes (unknown origin) at 8 ug/ml in presence of NADPH by UPLC analysis", "type": "ADME, Microsome"}, "PC-3 [22]": {"test_system": "PC-3", "experiment": "Cell cycle arrest in human PC3 cells assessed as accumulation at G2/M phase at 4.8 uM after 24 hrs by propidium iodide staining based flow cytometry (reference value: 2.25%)", "type": "functional", "outline": "as §1"}}, "note": "Activity calls are given as the source filed them. The rule behind the calls is not given here."}
{"smiles": "O=C1/C(=C/c2ccccc2F)CN(Cc2cn(Cc3ccc(F)cc3)nn2)C/C1=C\\c1ccccc1F", "values": [{"measurement": "Activity", "setting": "MCF7 [1]", "result": 11.97, "unit": "%"}, {"measurement": "Activity", "setting": "MCF7 [2]", "result": 30.88, "unit": "%"}, {"measurement": "Activity", "setting": "MCF7 [3]", "result": "Active"}, {"measurement": "k el at 1 h, 5 ug/ml", "setting": "[4]", "result": 0.00147, "unit": "s⁻¹"}, {"measurement": "Activity", "setting": "MCF7 [5]", "result": 9.22, "unit": "%"}, {"measurement": "Activity", "setting": "MCF7 [6]", "result": 35.11, "unit": "%"}, {"measurement": "viability at 3 µM", "setting": "MCF7 [7]", "result": 52.4, "unit": "%"}, {"measurement": "remaining at 5 min, 5 ug/ml", "setting": "[8]", "result": 46, "unit": "%"}, {"measurement": "Activity", "setting": "MCF7 [9]", "result": 16.3, "unit": "%"}, {"measurement": "Activity", "setting": "MCF7 [10]", "result": 89.87, "unit": "%"}, {"measurement": "viability at 9 µM", "setting": "MCF7 [11]", "result": 40.3, "unit": "%"}, {"measurement": "Activity", "setting": "MCF7 [12]", "result": "Dose-dependent effect"}, {"measurement": "Activity", "setting": "MCF7 [13]", "result": 30.56, "unit": "%"}, {"measurement": "Activity", "setting": "MCF7 [14]", "result": 15.2, "unit": "%"}]}
{"smiles": "Cc1ccc(/C=C2\\CN(Cc3cn(Cc4ccccc4F)nn3)C/C(=C\\c3ccc(C)cc3)C2=O)cc1", "values": [{"measurement": "viability at 8.8 µM", "setting": "PC-3 [15]", "result": 80.8, "unit": "%"}, {"measurement": "Activity", "setting": "PC-3 [16]", "result": "Active"}, {"measurement": "Activity", "setting": "PC-3 [17]", "result": 8.9, "unit": "%"}, {"measurement": "Activity", "setting": "PC-3 [18]", "result": 17.54, "unit": "%"}, {"measurement": "Activity", "setting": "PC-3 [19]", "result": 0.81, "unit": "%"}, {"measurement": "inhibition", "setting": "[20]", "result": 100, "unit": "%"}, {"measurement": "half-life at 8 ug/ml", "setting": "[21]", "result": 15.9, "unit": "min"}, {"measurement": "Activity", "setting": "PC-3 [22]", "result": 8.36, "unit": "%"}]}
